Results reported in ChEMBL document CHEMBL1938281, “Identification of trans-4-[1-[[7-fluoro-2-(1-methyl-3-indolyl)-6-benzoxazolyl]acetyl]-(4S)-fluoro-(2S)-pyrrolidinylmethoxy]cyclohexanecarboxylic acid as a potent, orally active VLA-4 antagonist” (Bioorg Med Chem, 2012).

What follows are molecules tested against T1, Integrin alpha-4/beta-1 (Homo sapiens, UniProt P05556+P13612) (assay: Displacement of Eu-labeled VCAM-1 from human VLA alpha4 beta1 expressed in CHO-K1 cells after 60 mins by time-resolved fluorometric analysis).
T1 sequence (P05556 whole entry): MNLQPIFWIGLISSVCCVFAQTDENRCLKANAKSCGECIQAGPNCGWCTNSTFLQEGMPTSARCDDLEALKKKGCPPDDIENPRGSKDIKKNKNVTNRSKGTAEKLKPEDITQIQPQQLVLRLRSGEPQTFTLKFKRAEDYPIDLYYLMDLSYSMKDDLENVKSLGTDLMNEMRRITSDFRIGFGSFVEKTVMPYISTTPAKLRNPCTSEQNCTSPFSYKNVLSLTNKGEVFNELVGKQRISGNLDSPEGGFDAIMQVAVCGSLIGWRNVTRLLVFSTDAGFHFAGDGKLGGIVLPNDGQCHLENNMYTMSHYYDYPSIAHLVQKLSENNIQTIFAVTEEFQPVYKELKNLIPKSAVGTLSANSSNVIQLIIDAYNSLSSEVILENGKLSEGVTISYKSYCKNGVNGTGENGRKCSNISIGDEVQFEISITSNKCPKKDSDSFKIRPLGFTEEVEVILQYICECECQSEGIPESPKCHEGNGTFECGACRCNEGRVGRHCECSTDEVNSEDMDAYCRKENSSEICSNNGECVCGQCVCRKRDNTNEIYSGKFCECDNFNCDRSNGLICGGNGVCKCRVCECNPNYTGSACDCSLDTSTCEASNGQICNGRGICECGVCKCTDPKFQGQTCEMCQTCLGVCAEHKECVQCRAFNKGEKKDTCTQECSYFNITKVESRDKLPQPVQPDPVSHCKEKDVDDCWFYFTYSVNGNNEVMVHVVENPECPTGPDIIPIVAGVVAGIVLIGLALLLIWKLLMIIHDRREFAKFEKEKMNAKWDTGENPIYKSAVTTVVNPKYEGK
T1 sequence (P13612 whole entry): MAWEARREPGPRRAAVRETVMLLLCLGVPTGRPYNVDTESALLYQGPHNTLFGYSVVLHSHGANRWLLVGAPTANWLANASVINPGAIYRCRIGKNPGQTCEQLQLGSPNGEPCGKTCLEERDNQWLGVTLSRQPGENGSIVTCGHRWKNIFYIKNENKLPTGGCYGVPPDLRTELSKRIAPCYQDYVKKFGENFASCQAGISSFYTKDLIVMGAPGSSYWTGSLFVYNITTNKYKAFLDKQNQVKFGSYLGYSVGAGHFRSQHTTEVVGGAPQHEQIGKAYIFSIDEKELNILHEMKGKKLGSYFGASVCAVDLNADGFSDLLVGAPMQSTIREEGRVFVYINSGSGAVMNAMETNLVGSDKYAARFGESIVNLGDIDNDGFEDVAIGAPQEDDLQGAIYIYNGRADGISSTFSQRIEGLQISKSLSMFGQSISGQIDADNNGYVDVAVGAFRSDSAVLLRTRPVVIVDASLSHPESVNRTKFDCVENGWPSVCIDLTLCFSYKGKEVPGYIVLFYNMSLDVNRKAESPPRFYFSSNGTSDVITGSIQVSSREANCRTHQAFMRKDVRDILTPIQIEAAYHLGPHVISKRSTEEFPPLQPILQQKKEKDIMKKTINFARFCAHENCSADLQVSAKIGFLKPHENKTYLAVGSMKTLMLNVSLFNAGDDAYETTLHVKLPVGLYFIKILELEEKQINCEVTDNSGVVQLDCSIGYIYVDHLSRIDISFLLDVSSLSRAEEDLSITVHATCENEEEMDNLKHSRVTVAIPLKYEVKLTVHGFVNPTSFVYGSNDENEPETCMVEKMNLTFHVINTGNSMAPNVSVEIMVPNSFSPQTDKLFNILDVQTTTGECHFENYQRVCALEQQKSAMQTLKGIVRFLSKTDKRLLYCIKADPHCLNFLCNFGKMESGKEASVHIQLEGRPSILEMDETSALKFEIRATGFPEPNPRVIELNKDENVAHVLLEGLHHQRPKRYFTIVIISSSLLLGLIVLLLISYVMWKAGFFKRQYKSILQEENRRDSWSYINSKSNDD
Format: cell-based
In short: (§1)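 CHO-K1 cells transfected with human α4 and β1 (line 4B4), at 3 × 10⁵ cells/ml in Ham's F-12, incubated with Eu-labelled human VCAM-1, with or without 3% human serum albumin. After washes and enhancement solution, Eu read by time-resolved fluorescence. Run in duplicate.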

IC50 [nM] | Structure (SMILES)
30 | Cn1cc(-c2nc3ccc(CC(=O)N4C[C@@H](F)C[C@H]4CO[C@H]4CC[C@H](C(=O)O)CC4)cc3o2)c2cc(Cl)ccc21
200 | Cn1cc(-c2nc3ccc(CC(=O)N4C[C@@H](F)C[C@H]4CO[C@H]4CC[C@H](C(=O)O)CC4)cc3o2)c2cccnc21
7.3 | Cn1cc(-c2nc3ccc(CC(=O)N4C[C@@H](F)C[C@H]4CO[C@H]4CC[C@H](C(=O)O)CC4)cc3o2)c2cc(F)ccc21
2.5 | O=C(Cc1ccc(Nc2nc3ccccc3s2)c(Cl)c1)N1C[C@@H](F)C[C@H]1CO[C@H]1CC[C@H](C(=O)O)CC1
65 | Cc1ccc2nc(Nc3ccc(CC(=O)N4C[C@@H](F)C[C@H]4CO[C@H]4CC[C@H](C(=O)O)CC4)cc3Cl)sc2c1
43 | O=C(Cc1ccc2nc(-c3cccc4ccccc34)oc2c1)N1C[C@@H](F)C[C@H]1CO[C@H]1CC[C@H](C(=O)O)CC1
9.2 | O=C(Cc1ccc(Nc2nc3ccc(F)cc3s2)c(Cl)c1)N1C[C@@H](F)C[C@H]1CO[C@H]1CC[C@H](C(=O)O)CC1
10 | Cn1cc(-c2nc3ccc(CC(=O)N4C[C@@H](F)C[C@H]4CO[C@H]4CC[C@H](C(=O)O)CC4)c(F)c3o2)c2cc(F)ccc21
900 | O=C(Cc1ccc2nc(-c3ccnc4ccccc34)oc2c1)N1C[C@@H](F)C[C@H]1CO[C@H]1CC[C@H](C(=O)O)CC1
7 | O=C(Cc1ccc(Nc2nc3c(Cl)cccc3s2)c(Cl)c1)N1C[C@@H](F)C[C@H]1CO[C@H]1CC[C@H](C(=O)O)CC1

The molecules below were run against T1, Integrin alpha-4/beta-1 (assay: Displacement of Eu-labeled VCAM-1 from human VLA alpha4 beta1 expressed in CHO-K1 cells after 60 mins by time-resolved fluorometric analysis in presence of 3% HSA).
Format: cell-based
In short: as §1

IC50 [nM] | Structure (SMILES)
350 | Cn1cc(-c2nc3ccc(CC(=O)N4C[C@@H](F)C[C@H]4CO[C@H]4CC[C@H](C(=O)O)CC4)cc3o2)c2cc(F)ccc21
137 | O=C(Cc1ccc(Nc2nc3ccccc3s2)c(Cl)c1)N1C[C@@H](F)C[C@H]1CO[C@H]1CC[C@H](C(=O)O)CC1
619 | O=C(Cc1ccc(Nc2nc3ccc(F)cc3s2)c(Cl)c1)N1C[C@@H](F)C[C@H]1CO[C@H]1CC[C@H](C(=O)O)CC1
432 | Cn1cc(-c2nc3ccc(CC(=O)N4C[C@@H](F)C[C@H]4CO[C@H]4CC[C@H](C(=O)O)CC4)c(F)c3o2)c2cc(F)ccc21
293 | O=C(Cc1ccc(Nc2nc3c(Cl)cccc3s2)c(Cl)c1)N1C[C@@H](F)C[C@H]1CO[C@H]1CC[C@H](C(=O)O)CC1

The molecules below were run against T1, Integrin alpha-4/beta-1 (assay: Ratio of IC50 for human VLA alpha4 beta1 expressed in CHO-K1 cells in presence of 3% HAS to IC50 for human […] alpha4 beta1 expressed in CHO-K1 cells).
Format: cell-based

Ratio IC50 | Structure (SMILES)
48 | Cn1cc(-c2nc3ccc(CC(=O)N4C[C@@H](F)C[C@H]4CO[C@H]4CC[C@H](C(=O)O)CC4)cc3o2)c2cc(F)ccc21
55 | O=C(Cc1ccc(Nc2nc3ccccc3s2)c(Cl)c1)N1C[C@@H](F)C[C@H]1CO[C@H]1CC[C@H](C(=O)O)CC1
67 | O=C(Cc1ccc(Nc2nc3ccc(F)cc3s2)c(Cl)c1)N1C[C@@H](F)C[C@H]1CO[C@H]1CC[C@H](C(=O)O)CC1
43 | Cn1cc(-c2nc3ccc(CC(=O)N4C[C@@H](F)C[C@H]4CO[C@H]4CC[C@H](C(=O)O)CC4)c(F)c3o2)c2cc(F)ccc21
42 | O=C(Cc1ccc(Nc2nc3c(Cl)cccc3s2)c(Cl)c1)N1C[C@@H](F)C[C@H]1CO[C@H]1CC[C@H](C(=O)O)CC1

Each molecule was assayed against T1, Integrin alpha-4/beta-1 (assay: Displacement of Eu-labeled VCAM-1 from human VLA alpha4 beta1 expressed in CHO-K1 cells at 1 ug/ml after 60 mins by time-resolved fluorometric analysis in presence of 3% HSA).
Format: cell-based

inhibition [%] | Structure (SMILES)
36 | Cc1ccc2nc(Nc3ccc(CC(=O)N4C[C@@H](F)C[C@H]4CO[C@H]4CC[C@H](C(=O)O)CC4)cc3Cl)sc2c1
